Test results reported in the M2OR odorant receptor database.

Assays:
Details in all cases: stereoisomer not certain
OR51Q1 (Homo sapiens) = OR51Q1 (Homo sapiens) (UniProt Q8NH59)
Procedure, shortened: (§1)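 Assay methods differ from source to source, frequently being transient luciferase assays in mammalian cell lines. For each receptor–molecule pair, the label responsive (active) applies when the original authors judged the measured signal statistically different from baseline, and non-responsive (inactive) applies otherwise.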

OR51S1 (Homo sapiens) = OR51S1 (Homo sapiens) (UniProt Q8NGJ8)
Procedure, shortened: as §1

OR51V1 (Homo sapiens) = OR51V1 (Homo sapiens) (UniProt Q9H2C8)
Procedure, shortened: as §1

OR52A1 (Homo sapiens) = OR52A1 (Homo sapiens) (UniProt Q9UKL2)
Procedure, shortened: as §1

OR52A5 (Homo sapiens) = OR52A5 (Homo sapiens) (UniProt Q9H2C5)
Procedure, shortened: as §1

OR52B2 (Homo sapiens) = OR52B2 (Homo sapiens) (UniProt Q96RD2)
Procedure, shortened: as §1

OR52B4 (Homo sapiens) = OR52B4 (Homo sapiens) (UniProt Q8NGK2)
Procedure, shortened: as §1

OR52B6 (Homo sapiens) = OR52B6 (Homo sapiens) (UniProt Q8NGF0)
Procedure, shortened: as §1

OR51T1 (Homo sapiens) = OR51T1 (Homo sapiens) (UniProt Q8NGJ9)
Procedure, shortened: as §1

OR52A4P (Homo sapiens) = OR52A4P (Homo sapiens) (UniProt A6NMU1)
Procedure, shortened: as §1

Measured: odorant receptor agonist call

Sequence of OR52B4 (Homo sapiens) (Q8NGK2 whole entry): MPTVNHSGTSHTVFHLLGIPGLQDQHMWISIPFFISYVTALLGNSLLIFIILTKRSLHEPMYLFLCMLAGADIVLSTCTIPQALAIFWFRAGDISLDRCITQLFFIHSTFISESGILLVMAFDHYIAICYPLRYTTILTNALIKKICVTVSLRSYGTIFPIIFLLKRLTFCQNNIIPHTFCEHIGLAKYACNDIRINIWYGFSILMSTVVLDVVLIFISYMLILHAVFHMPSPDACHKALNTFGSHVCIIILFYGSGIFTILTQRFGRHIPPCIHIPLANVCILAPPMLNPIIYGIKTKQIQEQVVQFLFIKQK
Sequence of OR51S1 (Homo sapiens) (Q8NGJ8 whole entry): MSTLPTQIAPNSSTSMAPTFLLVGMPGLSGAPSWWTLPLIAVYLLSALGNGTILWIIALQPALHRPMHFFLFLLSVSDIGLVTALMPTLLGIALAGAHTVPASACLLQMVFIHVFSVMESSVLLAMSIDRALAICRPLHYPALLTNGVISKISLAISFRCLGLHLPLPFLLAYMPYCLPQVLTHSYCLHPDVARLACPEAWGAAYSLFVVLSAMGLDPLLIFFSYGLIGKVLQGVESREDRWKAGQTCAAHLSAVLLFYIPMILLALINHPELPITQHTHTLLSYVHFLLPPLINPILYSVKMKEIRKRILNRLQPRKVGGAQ
Sequence of OR52A5 (Homo sapiens) (Q9H2C5 whole entry): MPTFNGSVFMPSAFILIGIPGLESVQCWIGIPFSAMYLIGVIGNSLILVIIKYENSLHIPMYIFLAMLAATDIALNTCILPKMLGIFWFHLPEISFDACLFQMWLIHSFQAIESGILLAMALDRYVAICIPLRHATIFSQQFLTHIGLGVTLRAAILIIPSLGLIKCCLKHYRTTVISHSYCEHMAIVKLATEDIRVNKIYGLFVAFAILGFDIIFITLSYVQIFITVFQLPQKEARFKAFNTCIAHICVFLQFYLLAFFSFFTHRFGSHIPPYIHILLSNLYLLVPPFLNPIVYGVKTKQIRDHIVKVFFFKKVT
Sequence of OR51V1 (Homo sapiens) (Q9H2C8 whole entry): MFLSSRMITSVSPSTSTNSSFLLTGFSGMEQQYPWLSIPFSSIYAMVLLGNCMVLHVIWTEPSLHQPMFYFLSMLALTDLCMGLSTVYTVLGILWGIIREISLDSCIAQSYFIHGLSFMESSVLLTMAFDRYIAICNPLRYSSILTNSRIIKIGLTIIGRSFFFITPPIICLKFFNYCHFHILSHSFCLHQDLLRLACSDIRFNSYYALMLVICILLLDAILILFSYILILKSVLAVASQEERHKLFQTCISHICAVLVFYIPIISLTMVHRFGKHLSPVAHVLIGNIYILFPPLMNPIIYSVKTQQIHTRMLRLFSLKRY
Sequence of OR52A1 (Homo sapiens) (Q9UKL2 whole entry): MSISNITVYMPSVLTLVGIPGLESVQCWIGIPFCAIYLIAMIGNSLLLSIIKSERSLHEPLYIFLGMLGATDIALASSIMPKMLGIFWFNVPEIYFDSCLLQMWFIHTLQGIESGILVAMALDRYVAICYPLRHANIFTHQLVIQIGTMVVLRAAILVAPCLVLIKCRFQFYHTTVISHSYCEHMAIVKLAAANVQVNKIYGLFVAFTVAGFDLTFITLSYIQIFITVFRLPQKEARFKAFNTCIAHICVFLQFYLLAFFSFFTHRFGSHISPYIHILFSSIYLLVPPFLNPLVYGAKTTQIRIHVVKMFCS
Sequence of OR51Q1 (Homo sapiens) (Q8NH59 whole entry): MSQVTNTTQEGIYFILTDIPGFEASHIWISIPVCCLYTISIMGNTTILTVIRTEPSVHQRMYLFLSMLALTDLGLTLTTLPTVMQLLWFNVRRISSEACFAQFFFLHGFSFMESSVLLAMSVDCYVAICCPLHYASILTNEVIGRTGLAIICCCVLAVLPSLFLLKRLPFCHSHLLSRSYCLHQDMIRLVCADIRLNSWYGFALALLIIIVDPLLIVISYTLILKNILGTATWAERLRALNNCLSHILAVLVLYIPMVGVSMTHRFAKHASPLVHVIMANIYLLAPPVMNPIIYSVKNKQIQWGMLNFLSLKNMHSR
Sequence of OR52B6 (Homo sapiens) (Q8NGF0 whole entry): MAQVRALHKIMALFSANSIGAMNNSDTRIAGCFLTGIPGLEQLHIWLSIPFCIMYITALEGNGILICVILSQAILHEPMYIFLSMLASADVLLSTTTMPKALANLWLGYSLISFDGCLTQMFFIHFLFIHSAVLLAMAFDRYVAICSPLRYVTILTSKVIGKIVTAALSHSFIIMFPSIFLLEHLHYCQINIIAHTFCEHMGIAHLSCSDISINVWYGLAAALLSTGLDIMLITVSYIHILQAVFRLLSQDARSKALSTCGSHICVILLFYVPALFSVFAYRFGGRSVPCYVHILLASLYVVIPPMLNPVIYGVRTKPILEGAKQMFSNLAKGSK
Sequence of OR52B2 (Homo sapiens) (Q96RD2 whole entry): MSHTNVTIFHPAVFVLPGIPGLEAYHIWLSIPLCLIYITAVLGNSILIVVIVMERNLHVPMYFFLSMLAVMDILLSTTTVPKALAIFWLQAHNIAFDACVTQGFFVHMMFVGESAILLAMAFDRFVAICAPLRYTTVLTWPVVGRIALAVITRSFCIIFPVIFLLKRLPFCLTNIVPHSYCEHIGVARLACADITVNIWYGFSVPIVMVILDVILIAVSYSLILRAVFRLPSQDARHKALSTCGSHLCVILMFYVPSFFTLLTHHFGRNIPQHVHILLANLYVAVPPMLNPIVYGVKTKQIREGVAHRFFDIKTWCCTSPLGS
Sequence of OR52A4P (Homo sapiens) (A6NMU1 whole entry): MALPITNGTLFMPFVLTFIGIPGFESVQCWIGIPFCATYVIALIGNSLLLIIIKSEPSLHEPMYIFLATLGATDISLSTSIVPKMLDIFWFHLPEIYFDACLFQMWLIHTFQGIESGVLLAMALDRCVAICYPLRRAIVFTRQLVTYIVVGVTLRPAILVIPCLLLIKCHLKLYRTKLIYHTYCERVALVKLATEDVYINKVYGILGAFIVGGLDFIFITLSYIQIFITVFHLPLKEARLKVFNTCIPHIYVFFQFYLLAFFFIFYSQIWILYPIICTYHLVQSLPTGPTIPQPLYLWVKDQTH
Sequence of OR51T1 (Homo sapiens) (Q8NGJ9 whole entry): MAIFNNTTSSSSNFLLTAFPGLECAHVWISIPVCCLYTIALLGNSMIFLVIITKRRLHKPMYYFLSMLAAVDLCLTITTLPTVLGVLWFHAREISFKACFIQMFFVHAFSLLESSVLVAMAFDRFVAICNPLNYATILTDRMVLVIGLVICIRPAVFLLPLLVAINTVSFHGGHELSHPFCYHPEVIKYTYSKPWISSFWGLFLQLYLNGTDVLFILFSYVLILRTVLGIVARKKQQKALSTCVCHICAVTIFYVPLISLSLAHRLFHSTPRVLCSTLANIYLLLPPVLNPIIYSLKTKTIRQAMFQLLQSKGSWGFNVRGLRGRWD

C=CCOC(=O)Cc1ccccc1
not listed: OR51T1 (Homo sapiens) | OR52A4P (Homo sapiens)
inactive: all other assays above

Cc1c([N+](=O)[O-])c(C)c([N+](=O)[O-])c(C(C)(C)C)c1[N+](=O)[O-]
inactive: all assays above
